Measured values as given in ChEMBL document CHEMBL2406909, “Hydrolysis reactions of the taccalonolides reveal structure-activity relationships” (J Nat Prod, 2013).
Activity calls are given as the source filed them. The rule behind the calls is not given here.

How the values were obtained:
HeLa [1] = assay: Antiproliferative activity against human HeLa cells after 48 hrs by SRB assay; assay type: functional, cell-based
HeLa [2] = assay: Antiproliferative activity against human HeLa cells; assay type: functional, cell-based
Summary of the method: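 HeLa cells (ATCC) grown in Basal Medium Eagle with 10% FBS and 50 μg/mL gentamicin and exposed to compound for 48 h. Cells then TCA-fixed and stained with sulforhodamine B, with density read as absorbance at 560 nm. IC50 (50% inhibition of proliferation) taken ± SD from three independent experiments, each run in triplicate.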

HeLa [3] = assay: Stabilization of microtubule in human HeLa cells assessed as increase in cellular density of interphase microtubules at 50 uM after 18 hrs by immunofluoroescence analysis; assay type: cell-based
Summary of the method: (§1)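 HeLa cells in Basal Medium Eagle with 10% FBS and gentamicin, treated with vehicle or taccalonolide for 18 h. Interphase microtubules visualized by indirect immunofluorescence with a β-tubulin antibody and imaged by fluorescence microscopy. Microtubule density and bundling judged from representative images against vehicle-treated cells.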

HeLa [4] = assay: Stabilization of microtubule in human HeLa cells assessed as increase in cellular density of interphase microtubules at 10 uM after 18 hrs by immunofluoroescence analysis; assay type: cell-based; summary of the method: as §1

Compound | IC50 (HeLa [1]) [µM] | IC50 (HeLa [2]) [µM] | Activity (HeLa [3]) | Activity (HeLa [4])
CC(=O)O[C@H]1[C@H]2[C@H]([C@@H]3[C@@H](O)[C@@H]4[C@H]([C@H](C)[C@@H]5O[C@@]56OC(=O)[C@@](C)(O)[C@]46C)[C@@]3(C)[C@H]1OC(C)=O)[C@@H](O)C(=O)[C@H]1C[C@@H]3O[C@@H]3[C@H](OC(C)=O)[C@]21C | – | 0.0042 | – | –
CC(=O)O[C@@H]1[C@H]2[C@H]3[C@H]([C@H](OC(C)=O)[C@H](OC(C)=O)[C@]2(C)[C@@H]2[C@@H]1[C@]1(C)C(=C[C@H]2C)OC(=O)[C@@]1(C)O)[C@]1(C)[C@H](C[C@@H]2O[C@@H]2[C@@H]1OC(C)=O)C(=O)[C@@H]3O [TACCALONOLIDE A] | 5.32 | – | – | –
CC(=O)O[C@H]1C[C@H]2[C@H]([C@@H]3[C@H]4OC(=O)[C@@](C)(O)[C@@]5(C)C(=O)C[C@@H](C)[C@@H]([C@@H]45)[C@]31C)[C@@H](O)C(=O)[C@H]1C[C@@H]3O[C@@H]3[C@H](OC(C)=O)[C@@]12C | > 50 | – | inactive | –
CC(=O)O[C@H]1[C@H]2[C@H]([C@@H]3[C@@H](O)[C@@H]4[C@H]([C@H](C)C=C5OC(=O)[C@@](C)(O)[C@@]54C)[C@@]3(C)[C@H]1OC(C)=O)[C@@H](O)C(=O)[C@H]1C[C@@H]3O[C@@H]3[C@H](OC(C)=O)[C@]21C [TACCALONOLIDE B] | 3.12 | – | – | –
CC(=O)O[C@@H]1[C@H]2[C@H]3[C@H]([C@H](OC(C)=O)[C@H](OC(C)=O)[C@]2(C)[C@H]2[C@H](C)[C@@H]4O[C@@]45OC(=O)[C@@](C)(O)[C@]5(C)[C@H]12)[C@]1(C)[C@H](C[C@@H]2O[C@@H]2[C@@H]1OC(C)=O)C(=O)[C@@H]3O | – | 0.023 | – | –
CC(=O)O[C@H]1C[C@H]2[C@H]([C@@H]3[C@@H](O)[C@@H]4[C@H]([C@H](C)C=C5OC(=O)[C@@](C)(O)[C@@]54C)[C@]31C)[C@@H](O)C(=O)[C@@]1(O)C[C@@H]3O[C@@H]3[C@H](OC(=O)CC(C)C)[C@]21C | 2 | – | Active | –

Continued, in another order:

IC50 (HeLa [1]) [µM] | Compound | IC50 (HeLa [2]) [µM] | Activity (HeLa [3]) | Activity (HeLa [4])
8.5 | CC(=O)O[C@H]1C[C@H]2[C@H]([C@@H]3[C@@H](O)[C@@H]4[C@H]([C@H](C)C=C5OC(=O)[C@@](C)(O)[C@@]54C)[C@]31C)[C@@H](O)C(=O)[C@H]1C[C@@H]3O[C@@H]3[C@H](OC(C)=O)[C@@]12C [TACCALONOLIDE N] | – | – | –
49.2 | CC(=O)O[C@H]1[C@H]2[C@@H](C(=O)[C@H](O)[C@H]3C[C@@H]4O[C@@H]4[C@H](OC(C)=O)[C@]23C)[C@@H]2[C@@H](O)[C@@H]3[C@H]([C@H](C)C=C4OC(=O)[C@@](C)(O)[C@@]43C)[C@@]2(C)[C@H]1OC(C)=O | – | – | –
> 50 | CC(=O)O[C@H]1[C@H]2[C@H]([C@@H]3[C@H]4OC(=O)[C@@](C)(O)[C@@]5(C)C(=O)C[C@@H](C)[C@@H]([C@@H]45)[C@@]3(C)[C@H]1OC(C)=O)[C@@H](O)C(=O)[C@H]1C[C@@H]3O[C@@H]3[C@H](OC(C)=O)[C@]21C | – | inactive | –
39.5 | CC(=O)O[C@@H]1[C@H]2[C@@H]3[C@@H](O)C(=O)[C@H]4C[C@@H]5O[C@@H]5[C@H](OC(C)=O)[C@]4(C)[C@H]3C[C@H](OC(C)=O)[C@]2(C)[C@@H]2[C@@H]1[C@]1(C)C(=C[C@H]2C)OC(=O)[C@@]1(C)O [TACCALONOLIDE E] | – | – | –
34.4 | CC(=O)O[C@H]1C[C@H]2[C@H]([C@@H]3[C@@H](O)[C@@H]4[C@H]([C@H](C)C=C5OC(=O)[C@@](C)(O)[C@@]54C)[C@]31C)[C@@H](O)C(=O)[C@@]1(O)C[C@@H]3O[C@@H]3[C@H](OC(C)=O)[C@]21C | – | Active | –
1.5 | CC(=O)O[C@H]1C[C@H]2[C@H]([C@@H]3[C@@H](O)[C@@H]4[C@H]([C@H](C)C=C5OC(=O)[C@@](C)(O)[C@@]54C)[C@]31C)[C@@H](O)C(=O)[C@H]1C[C@@H]3O[C@@H]3[C@H](O)[C@@]12C | – | – | Active
